Test results reported in ChEMBL document CHEMBL1140331, “Iterative approach to the discovery of novel degarelix analogues: substitutions at positions 3, 7, and 8. Part II” (J Med Chem, 2005).
pIC50: −log10 of the molar value. *1 amine or outer side, *2 acyl side, *3 side chain or, on linkers, in order; H or OH if unused. Where a SMILES comes first, the peptide text is derived from it. [ ]: non-standard residue; d: D form. The star is where a group is joined. Phe(4-NH(5-NH2triazol-3-yl)) = Nc1nc(Nc2ccc(C[C@H](N)C(=O)O)cc2)n[nH]1; X1 = Nc1nc(Nc2ccc(C[C@@H](N[*:1])C(=O)[*:2])cc2)n[nH]1; dPhe(4-NHCONH2) = NC(=O)Nc1ccc(C[C@@H](N)C(=O)O)cc1; Dihydroorotyl(S) = O=C1C[C@@H](C(=O)*)NC(=O)N1; dPhe(4-Cl) = N[C@H](Cc1ccc(Cl)cc1)C(=O)O; Phe(4-NH2) = Nc1ccc(C[C@H](N)C(=O)O)cc1; d2Nal = N[C@H](Cc1ccc2ccccc2c1)C(=O)O; Lys(iPr) = CC(C)NCCCC[C@H](N)C(=O)O; d3Pal = N[C@H](Cc1cccnc1)C(=O)O

Biological target: T1, Gonadotropin-releasing hormone receptor (Homo sapiens, UniProt P30968)
T1 sequence (P30968 whole entry): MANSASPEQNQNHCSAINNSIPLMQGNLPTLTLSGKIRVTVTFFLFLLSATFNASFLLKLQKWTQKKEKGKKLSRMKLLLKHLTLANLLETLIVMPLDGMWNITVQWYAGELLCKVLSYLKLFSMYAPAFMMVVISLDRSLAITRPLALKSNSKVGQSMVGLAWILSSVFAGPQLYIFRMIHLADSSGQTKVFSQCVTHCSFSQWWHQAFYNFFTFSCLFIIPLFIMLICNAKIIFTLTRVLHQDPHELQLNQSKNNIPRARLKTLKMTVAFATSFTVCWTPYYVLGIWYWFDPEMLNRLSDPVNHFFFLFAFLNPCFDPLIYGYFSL
Assay: Antagonism of GnRH response in HEK293 cells expressing human GnRH receptor
Format: functional, cell-based
Conditions: not given
Outline: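 HEK293 cells stably carrying cloned human GnRH receptor and luciferase reporter under LH α-subunit promoter; cultured in phenol red-free DMEM, 10% FBS, G418 0.4 mg/mL; plated 5×10^4 cells/well, overnight 37 °C. Compound (11 half-log concentrations, duplicate, 1% DMSO) preincubated 10 min, then GnRH 1 nM final, ≥5 h; luminescence read; % of control cps (blank-subtracted) gives IC50.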

SMILES | pIC50
C#CC[C@H](NC(=O)[C@@H](Cc1ccc(NC(N)=O)cc1)NC(=O)[C@H](Cc1ccc(NC(=O)[C@@H]2CC(=O)NC(=O)N2)cc1)NC(=O)[C@H](CO)NC(=O)[C@@H](Cc1cccnc1)NC(=O)[C@@H](Cc1ccc(Cl)cc1)NC(=O)[C@@H](Cc1ccc2ccccc2c1)NC(C)=O)C(=O)N[C@@H](CCCCNC(C)C)C(=O)N1CCC[C@H]1C(=O)N[C@H](C)C(N)=O | 8.68
CC(=O)N[C@H](Cc1ccc2ccccc2c1)C(=O)N[C@H](Cc1ccc(Cl)cc1)C(=O)N[C@H](Cc1cccnc1)C(=O)N[C@@H](CO)C(=O)N[C@@H](Cc1ccc(NC(=O)[C@@H]2CC(=O)NC(=O)N2)cc1)C(=O)N[C@H](Cc1ccc(NC(N)=O)cc1)C(=O)N[C@@H](Cc1c[nH]cn1)C(=O)N[C@@H](CCCCNC(C)C)C(=O)N1CCC[C@H]1C(=O)N[C@H](C)C(N)=O | 7.97
CC(=O)N[C@H](Cc1ccc2ccccc2c1)C(=O)N[C@H](Cc1ccc(Cl)cc1)C(=O)N[C@H](Cc1cccnc1)C(=O)N[C@@H](CO)C(=O)N[C@@H](Cc1ccc(NC(=O)[C@@H]2CC(=O)NC(=O)N2)cc1)C(=O)N[C@H](Cc1ccc(NC(N)=O)cc1)C(=O)N[C@@H](CC(C)C)C(=O)N[C@@H](CCCNC(C)C)C(=O)N1CCC[C@H]1C(=O)N[C@H](C)C(N)=O | 8.76
CC(=O)N[C@H](Cc1ccc2ccccc2c1)C(=O)N[C@H](Cc1ccc(Cl)cc1)C(=O)N[C@H](Cc1cccnc1)C(=O)N[C@@H](CO)C(=O)N[C@@H](Cc1ccc(NC(=O)[C@@H]2CC(=O)NC(=O)N2)cc1)C(=O)N[C@H](Cc1ccc(NC(N)=O)cc1)C(=O)N(C)[C@@H](CC(C)C)C(=O)N[C@@H](CCCCNC(C)C)C(=O)N1CCC[C@H]1C(=O)N[C@H](C)C(N)=O | 8.83
CC(=O)N[C@H](Cc1ccc2ccccc2c1)C(=O)N[C@H](Cc1ccc(Cl)cc1)C(=O)N[C@H](Cc1cccnc1)C(=O)N[C@@H](CO)C(=O)N[C@@H](Cc1ccc(NC(=O)[C@@H]2CC(=O)NC(=O)N2)cc1)C(=O)N[C@H](Cc1ccc(NC(N)=O)cc1)C(=O)N[C@@H](CC(C)C)C(=O)N(C)[C@@H](CCCCNC(C)C)C(=O)N1CCC[C@H]1C(=O)N[C@H](C)C(N)=O | 7.28
CNC(=O)C[C@H](NC(=O)[C@@H](Cc1ccc(NC(N)=O)cc1)NC(=O)[C@H](Cc1ccc(NC(=O)[C@@H]2CC(=O)NC(=O)N2)cc1)NC(=O)[C@H](CO)NC(=O)[C@@H](Cc1cccnc1)NC(=O)[C@@H](Cc1ccc(Cl)cc1)NC(=O)[C@@H](Cc1ccc2ccccc2c1)NC(C)=O)C(=O)N[C@@H](CCCCNC(C)C)C(=O)N1CCC[C@H]1C(=O)N[C@H](C)C(N)=O | 7.59
CC(=O)N[C@H](Cc1ccc2ccccc2c1)C(=O)N[C@H](Cc1ccc(Cl)cc1)C(=O)N[C@H](Cc1cccnc1)C(=O)N[C@@H](CO)C(=O)N[C@@H](Cc1ccc(NC(=O)[C@@H]2CC(=O)NC(=O)N2)cc1)C(=O)N[C@H](Cc1ccc(NC(N)=O)cc1)C(=O)N[C@@H](CC(C)C)C(=O)N[C@@H](CCCCNC1CCCCC1)C(=O)N1CCC[C@H]1C(=O)N[C@H](C)C(N)=O | 8.82
CC(=O)N[C@H](Cc1ccc2ccccc2c1)C(=O)N[C@H](Cc1ccc(Cl)cc1)C(=O)N[C@H](Cc1cccnc1)C(=O)N[C@@H](CO)C(=O)N[C@@H](Cc1ccc(NC(=O)[C@@H]2CC(=O)NC(=O)N2)cc1)C(=O)N[C@H](Cc1ccc(NC(N)=O)cc1)C(=O)N[C@@H](CC(=O)N(C)C)C(=O)N[C@@H](CCCCNC(C)C)C(=O)N1CCC[C@H]1C(=O)N[C@H](C)C(N)=O | 7.31
CC(=O)N[C@H](Cc1ccc2ccccc2c1)C(=O)N[C@H](Cc1ccc(Cl)cc1)C(=O)N[C@H](Cc1cccnc1)C(=O)N[C@@H](CO)C(=O)N[C@@H](Cc1ccc(NC(=O)[C@@H]2CC(=O)NC(=O)N2)cc1)C(=O)N[C@H](Cc1ccc(NC(N)=O)cc1)C(=O)N[C@@H](CC(C)C)C(=O)N[C@@H](CCCNC(=O)CNC(C)C)C(=O)N1CCC[C@H]1C(=O)N[C@H](C)C(N)=O | 8.86
CC(=O)N[C@H](Cc1ccc2ccccc2c1)C(=O)N[C@H](Cc1ccc(Cl)cc1)C(=O)N[C@H](Cc1cccnc1)C(=O)N[C@@H](CO)C(=O)N[C@@H](Cc1ccc(NC(=O)[C@@H]2CC(=O)NC(=O)N2)cc1)C(=O)N[C@H](Cc1ccc(NC(N)=O)cc1)C(=O)N[C@@H](CS)C(=O)N[C@@H](CCCCNC(C)C)C(=O)N1CCC[C@H]1C(=O)N[C@H](C)C(N)=O | 6.75
CC(=O)N[C@H](Cc1ccc2ccccc2c1)C(=O)N[C@H](Cc1ccc(Cl)cc1)C(=O)N[C@H](Cc1cccnc1)C(=O)N[C@@H](CO)C(=O)N[C@@H](Cc1ccc(NC(=O)[C@@H]2CC(=O)NC(=O)N2)cc1)C(=O)N(C)[C@H](Cc1ccc(NC(N)=O)cc1)C(=O)N[C@@H](CC(C)C)C(=O)N[C@@H](CCCCNC(C)C)C(=O)N1CCC[C@H]1C(=O)N[C@H](C)C(N)=O | 8.73
CC(=O)N[C@H](Cc1ccc2ccccc2c1)C(=O)N[C@H](Cc1ccc(Cl)cc1)C(=O)N[C@H](CNCc1ccccn1)C(=O)N[C@@H](CO)C(=O)N[C@@H](Cc1ccc(NC(=O)[C@@H]2CC(=O)NC(=O)N2)cc1)C(=O)N[C@H](Cc1ccc(NC(N)=O)cc1)C(=O)N[C@@H](CC(C)C)C(=O)N[C@@H](CCCCNC(C)C)C(=O)N1CCC[C@H]1C(=O)N[C@H](C)C(N)=O | 8.57
CC(=O)N[C@H](Cc1ccc2ccccc2c1)C(=O)N[C@H](Cc1ccc(Cl)cc1)C(=O)N[C@H](Cc1cccnc1)C(=O)N[C@@H](CO)C(=O)N[C@@H](Cc1ccc(NC(=O)[C@@H]2CC(=O)NC(=O)N2)cc1)C(=O)N[C@H](Cc1ccc(NC(N)=O)cc1)C(=O)N[C@@H](CC(N)=O)C(=O)N[C@@H](CCCCNC(C)C)C(=O)N1CCC[C@H]1C(=O)N[C@H](C)C(N)=O | 8.04
CC(=O)N[C@H](Cc1ccc2ccccc2c1)C(=O)N[C@H](Cc1ccc(Cl)cc1)C(=O)N[C@H](Cc1cccnc1)C(=O)N[C@@H](CO)C(=O)N[C@@H](Cc1ccc(NC(=O)[C@@H]2CC(=O)NC(=O)N2)cc1)C(=O)N[C@H](Cc1ccc(NC(N)=O)cc1)C(=O)N[C@@H](Cc1ccc(O)cc1)C(=O)N[C@@H](CCCCNC(C)C)C(=O)N1CCC[C@H]1C(=O)N[C@H](C)C(N)=O | 8.55
CC(=O)N[C@H](Cc1ccc2ccccc2c1)C(=O)N[C@H](Cc1ccc(Cl)cc1)C(=O)N[C@H](Cc1cccnc1)C(=O)N[C@@H](CO)C(=O)N[C@@H](Cc1ccc(NC(=O)[C@@H]2CC(=O)NC(=O)N2)cc1)C(=O)N[C@H](Cc1ccc(NC(N)=O)cc1)C(=O)N[C@@H](CC(C)C)C(=O)N[C@@H](CNC(=O)CCNC(C)C)C(=O)N1CCC[C@H]1C(=O)N[C@H](C)C(N)=O | 8.70
CC(=O)N[C@H](Cc1ccc2ccccc2c1)C(=O)N[C@H](Cc1ccc(Cl)cc1)C(=O)N[C@H](Cc1cccnc1)C(=O)N[C@@H](CO)C(=O)N[C@@H](Cc1ccc(NC(=O)[C@@H]2CC(=O)NC(=O)N2)cc1)C(=O)N[C@H](Cc1ccc(NC(N)=O)cc1)C(=O)N[C@@H](CC(C)C)C(=O)N[C@@H](CCCCNC(C)C)C(=O)N1CCC[C@H]1C(=O)N[C@H](C)C(N)=O [DEGARELIX] (Ac-[d2Nal][dPhe(4-Cl)][d3Pal]S[Phe(4-NH2)](Dihydroorotyl(S))[dPhe(4-NHCONH2)]L[Lys(iPr)]P[dA]-NH2) | 8.79
CC(=O)N[C@H](Cc1ccc2ccccc2c1)C(=O)N[C@H](Cc1ccc(Cl)cc1)C(=O)N[C@H](Cc1cccnc1)C(=O)N[C@@H](CO)C(=O)N[C@@H](Cc1ccc(Nc2n[nH]c(N)n2)cc1)C(=O)N[C@H](Cc1ccc(Nc2n[nH]c(N)n2)cc1)C(=O)N[C@@H](CC(C)C)C(=O)N[C@@H](CCCCNC(C)C)C(=O)N1CCC[C@H]1C(=O)N[C@H](C)C(N)=O [PRAZARELIX ACETATE] (Ac-[d2Nal][dPhe(4-Cl)][d3Pal]S[Phe(4-NH(5-NH2triazol-3-yl))][X1]L[Lys(iPr)]P[dA]-NH2) | 8.85

Same assay, conditions: hek293

SMILES | pIC50
CC(=O)N[C@H](Cc1ccc2ccccc2c1)C(=O)N[C@H](Cc1ccc(Cl)cc1)C(=O)N[C@H](Cc1cccnc1)C(=O)N[C@@H](CO)C(=O)N[C@@H](Cc1ccc(NC(=O)[C@@H]2CC(=O)NC(=O)N2)cc1)C(=O)N[C@H](Cc1ccc(NC(N)=O)cc1)C(=O)N[C@@H](CC(C)C)C(=O)N[C@@H](CN[C@H](C(=O)O)C1CCCCC1)C(=O)N1CCC[C@H]1C(=O)N[C@H](C)C(N)=O | 8.70
CC(=O)N[C@H](Cc1ccc2ccccc2c1)C(=O)N[C@H](Cc1ccc(Cl)cc1)C(=O)N[C@H](CN(Cc1ccccn1)Cc1ccccn1)C(=O)N[C@@H](CO)C(=O)N[C@@H](Cc1ccc(NC(=O)[C@@H]2CC(=O)NC(=O)N2)cc1)C(=O)N[C@H](Cc1ccc(NC(N)=O)cc1)C(=O)N[C@@H](CC(C)C)C(=O)N[C@@H](CCCCNC(C)C)C(=O)N1CCC[C@H]1C(=O)N[C@H](C)C(N)=O | 8.27
CC(=O)N[C@H](Cc1ccc2ccccc2c1)C(=O)N[C@H](Cc1ccc(Cl)cc1)C(=O)N[C@@H](Cc1cccnc1)C(=O)N[C@@H](CO)C(=O)N[C@@H](Cc1ccc(NC(=O)[C@@H]2CC(=O)NC(=O)N2)cc1)C(=O)N[C@@H](Cc1ccc(NC(N)=O)cc1)C(=O)N[C@@H](CC(C)C)C(=O)N[C@@H](CCNC(C(=O)O)C1CCCCC1)C(=O)N1CCC[C@H]1C(=O)N[C@H](C)C(N)=O (some centres not stated) | 8.75
CC(=O)N[C@H](Cc1ccc2ccccc2c1)C(=O)N[C@H](Cc1ccc(Cl)cc1)C(=O)N[C@H](CCNCc1ccccn1)C(=O)N[C@@H](CO)C(=O)N[C@@H](Cc1ccc(NC(=O)[C@@H]2CC(=O)NC(=O)N2)cc1)C(=O)N[C@H](Cc1ccc(NC(N)=O)cc1)C(=O)N[C@@H](CC(C)C)C(=O)N[C@@H](CCCCNC(C)C)C(=O)N1CCC[C@H]1C(=O)N[C@H](C)C(N)=O | 8.42
CC(=O)N[C@H](Cc1ccc2ccccc2c1)C(=O)N[C@H](Cc1ccc(Cl)cc1)C(=O)N[C@@H](Cc1cccnc1)C(=O)N[C@@H](CO)C(=O)N[C@@H](Cc1ccc(NC(=O)[C@@H]2CC(=O)NC(=O)N2)cc1)C(=O)N[C@@H](Cc1ccc(NC(N)=O)cc1)C(=O)N[C@@H](CC(C)C)C(=O)N[C@@H](CCCNC(=O)[C@H]1CC(=O)NC(=O)N1)C(=O)N1CCC[C@H]1C(=O)N[C@H](C)C(N)=O | 8.75
